TRPC6 inhibitor: mouse TRPC6 channel inhibition; Q61143; HEK293-TRPC6, membrane potential dye, ACh-evoked depolarization; stronger effect = lower value; B-score at 10 µM; hit rate 1.1% among 310,000; AID 2553;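 active = B-score under library mean minus 3 SD, initial fluorescence not abnormally high, positive integrated signal ratio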;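 note: B-score derived from integrated fluorescence ratio over the kinetic read; more negative B-score means stronger inhibition of depolarization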
TRPC4 potent: allosterically enhances the mouse TRPC4 cation channel. Q9QUQ5. HEK293 TRPC4beta/mu-opioid, DAMGO EC20, Fluo-4 Ca2+ flux; stronger effect = higher value. B-score at 10 µM. hit rate 0.42% among 310,000;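 active = B-score of calcium response area above 5 SD of library B-scores, with initial fluorescence ratio within 5 SD of library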
Target sequence (Q9QUQ5 whole entry, looked up): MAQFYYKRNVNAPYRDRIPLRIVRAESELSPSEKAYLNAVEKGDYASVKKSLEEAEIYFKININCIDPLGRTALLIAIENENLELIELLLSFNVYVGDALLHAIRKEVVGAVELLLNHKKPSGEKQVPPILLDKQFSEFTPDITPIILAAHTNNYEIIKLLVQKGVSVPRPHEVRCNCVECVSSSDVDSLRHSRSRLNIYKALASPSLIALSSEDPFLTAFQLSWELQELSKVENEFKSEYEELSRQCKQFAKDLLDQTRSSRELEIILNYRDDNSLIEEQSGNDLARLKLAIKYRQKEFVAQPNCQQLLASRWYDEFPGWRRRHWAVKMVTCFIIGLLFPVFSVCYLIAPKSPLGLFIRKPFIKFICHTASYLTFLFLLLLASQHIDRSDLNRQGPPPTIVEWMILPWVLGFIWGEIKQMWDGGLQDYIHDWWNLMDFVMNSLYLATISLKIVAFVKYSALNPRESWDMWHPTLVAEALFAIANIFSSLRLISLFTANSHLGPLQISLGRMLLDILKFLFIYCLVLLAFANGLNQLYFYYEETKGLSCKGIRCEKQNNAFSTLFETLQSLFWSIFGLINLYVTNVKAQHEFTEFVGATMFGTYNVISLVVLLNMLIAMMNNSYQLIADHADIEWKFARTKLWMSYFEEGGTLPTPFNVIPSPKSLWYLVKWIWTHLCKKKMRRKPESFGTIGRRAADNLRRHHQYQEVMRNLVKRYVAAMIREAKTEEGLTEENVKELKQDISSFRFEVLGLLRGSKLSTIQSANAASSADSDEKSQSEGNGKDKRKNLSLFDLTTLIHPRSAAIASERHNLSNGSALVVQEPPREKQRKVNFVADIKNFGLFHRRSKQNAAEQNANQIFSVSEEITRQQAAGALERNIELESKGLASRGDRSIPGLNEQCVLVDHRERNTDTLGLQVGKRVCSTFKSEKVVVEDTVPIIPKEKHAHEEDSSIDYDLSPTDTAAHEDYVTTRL
TRPC4 agonist: TRPC4 (mouse) channel activation. hit rate 0.49% among 310,000. HEK293 TRPC4beta/mu-opioid, Fluo4 calcium fluorescence; stronger effect = higher value. AID 2237. B-score at 10 µM;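 active = B-score above 5 SD of library B-scores, and initial fluorescence ratio not above library mean plus 5 SD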;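 note: positive B-score marks a calcium rise read as TRPC4 activation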
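Material: TRPC4beta and mu-opioid receptor HEK293 stable cells | Incubation: 45 min room-temperature Fluo4 loading, 110 s read | Detection: Kinetic Fluo4 calcium fluorescence | Measure: Integrated baseline-normalised fluorescence ratio, converted to per-well B score | Benchmarks: Low control buffer alone, high control maximal DAMGO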
TRPC6 act: activates the mouse TRPC6 cation channel | B-score at 10 µM | hit rate 0.13% among 310,000 | HEK293-TRPC6 membrane potential dye fluorescence; stronger effect = higher value | Q61143;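 active = B-score of the integrated fluorescence ratio above library mean plus 3 SD, and starting fluorescence ratio within library mean plus 5 SD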;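 note: higher score means more depolarization so channel activation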
TRPC4 block: inhibitors of mouse TRPC4 channel; HEK293 TRPC4beta/mu-opioid, DAMGO-evoked Fluo4 calcium flux; stronger effect = lower value; B-score at 10 µM; hit rate 0.39% among 300,000; AID 2247;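 active = B-score over 3 SD under the library average, no early fluorescence shift, positive overall ratio signal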
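System: stable TRPC4beta/mu-opioid receptor HEK293 cells; Dosing: single-point compound dosing; Measured by: Fluo4 Ca2+ flux fluorescence; Read-out basis: per-well B score of integrated baseline-normalized Fluo4 ratio.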
TRPC4 spec 2: mouse TRPC4 off-target activity of TRPC6 inhibitors, second screen | inhibition, % at 10 µM | hit rate 42% among 920 | shares compounds with TRPC6 inhibitor | HEK293 TRPC4/MOR, membrane potential dye fluorescence; channel activated by saturating DAMGO dose;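 active = compounds whose fluorescence signal differed from control wells by over 3 SD, either direction, in both duplicate plates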
TRPC4 spec: tests whether TRPC6 inhibitors also affect mouse TRPC4; activity change, negative = inhibition, % at 10 µM; shares compounds with TRPC6 inhibitor; hit rate 61% among 920; HEK293 TRPC4/mu-opioid, membrane potential fluorescence;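 active = rise or fall in signal beyond 3 SD of buffer-only wells in both replicate plates, either sign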;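 note: integrated kinetic ratio of fluorescence range over baseline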
HEK293 MPD ctr 2-1: second check of TRPC6 inhibitor effects in parental HEK293 cells; shares compounds with TRPC6 inhibitor; parental HEK293 membrane potential dye fluorescence; maximal acetylcholine challenge after compound addition; signal change vs control, % at 10 µM; hit rate 31% among 920; AID 2779;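 active = membrane potential signal moving either way by over 3 SD of the maximum-effect control, in both duplicate plates, meaning non-specific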
HEK293 MPD ctr-1: checks TRPC6 inhibitor effects in parental HEK293 cells; shares compounds with TRPC6 inhibitor; parental HEK293 membrane potential dye fluorescence; membrane potential signal change, % at 10 µM; hit rate 60% among 920; AID 2780;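 active = membrane potential signal shifting up or down by more than 3 SD of buffer-only wells, on both duplicate plates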
HEK293 MPD ctr-2: counter-screen for TRPC6 modulators: effect in parental HEK293 cells | shares compounds with TRPC6 inhibitor | membrane potential dye fluorescence | membrane potential signal change, % at 10 µM | hit rate 51% among 2,400 | AID 488924;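 active = membrane potential signal moves up or down beyond 5 SD from buffer-only wells, on both duplicate plates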
HEK293 MPD ctr 2-2: second counter-screen for TRPC6 modulators: effect in parental HEK293 cells. shares compounds with TRPC6 inhibitor. membrane potential dye fluorescence; after compound, maximal acetylcholine stimulation. inhibition, % at 10 µM. hit rate 14% among 2,400. AID 488926;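 active = membrane potential signal drops by more than 5 SD from the mean control signal, in both duplicate plates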
TRPC4 ctr mod: selectivity of TRPC6 modulators against mouse TRPC4; shares compounds with TRPC6 inhibitor; HEK293 TRPC4/mu-opioid, membrane potential fluorescence; percent change from control (negative = decrease, positive = increase), % at 10 µM; hit rate 69% among 2,400; AID 488927;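 active = membrane potential signal moved up or down beyond 5 SD of buffer control wells, in both duplicate plates, actives on both sides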
TRPC4 ctr inh 2: second check of whether TRPC6 modulators also affect mouse TRPC4; shares compounds with TRPC6 inhibitor; HEK293 TRPC4/mu-opioid, membrane potential dye fluorescence; stimulated with maximal-effect DAMGO; inhibition, % at 10 µM; hit rate 55% among 2,400; AID 488928;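 active = drop in membrane potential signal beyond 5 SD of the control wells in both duplicate plates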;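 note: TRPC4 counter screen for TRPC6 hits run under conditions tuned for TRPC6 not TRPC4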
TRPC6 inh conf: confirmation of mouse TRPC6 inhibitors. shares compounds with TRPC6 inhibitor. HEK293-TRPC6, membrane potential dye, ACh-evoked depolarization. inhibition, % at 10 µM. hit rate 43% among 3,300. AID 488960;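 active = fluorescence ratio falls more than 5 SD below the full-stimulation control mean, in both duplicate runs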;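 note: integrated fluorescence ratio of peak minus minimum over baseline after agonist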
TRPC6 act confirm: mouse TRPC6 activator confirmation. shares compounds with TRPC6 inhibitor. HEK293-TRPC6 membrane potential dye fluorescence, FDSS. activation, % at 10 µM. hit rate 11% among 2,800. AID 488961;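 active = ratio signal rise beyond 5 SD above unstimulated control wells' mean, seen in both duplicate runs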
Each line names hits and unclear results; the compound was inactive in the other large screens (follow-up assays come after a bar, where shown). An excerpt weighted towards active compounds, which were near 2.3% of everything screened.

CC1CCN(S(=O)(=O)c2cc(F)ccc2CN2C(=O)c3cccnc3C2=O)CC1	none
CC(C)C(O)(C#CCN1CCCC1)c1ccccc1 (centres undefined)	TRPC6 inhibitor -5.94 | HEK293 MPD ctr-2 inactive | HEK293 MPD ctr 2-2 64.5% | TRPC4 ctr mod 11.0% | TRPC4 ctr inh 2 inactive | TRPC6 inh conf 67.5%
CCOc1ccc(-c2c[n+]3c(n2-c2ccccc2)CCCCC3)cc1	TRPC6 inhibitor -5 | HEK293 MPD ctr-2 inactive | HEK293 MPD ctr 2-2 inactive | TRPC4 ctr mod inactive | TRPC4 ctr inh 2 inactive | TRPC6 inh conf inactive | TRPC6 act confirm inactive
CC1CCCN(C(=O)COC(=O)c2ccc(=O)n(Cc3ccccc3)n2)C1 (centres undefined)	none
COC(=O)c1oc2ccc(Br)cc2c1NC(=O)CN1CCN(C)CC1	TRPC6 inhibitor -5.54 | HEK293 MPD ctr-2 inactive | HEK293 MPD ctr 2-2 inactive | TRPC4 ctr mod -16.5% | TRPC4 ctr inh 2 52.0% | TRPC6 inh conf 47.5% | TRPC6 act confirm inactive
COc1cc2nc(Nc3cccc(F)c3)nc(N)c2cc1OC	TRPC6 inhibitor -6.5 | HEK293 MPD ctr-2 inactive | HEK293 MPD ctr 2-2 inactive | TRPC4 ctr mod inactive | TRPC4 ctr inh 2 47% | TRPC6 inh conf 52% | TRPC6 act confirm inactive
Cc1cc(C)nc(/N=C(\N)N(Cc2ccccc2)Cc2ccccc2)n1	TRPC6 inhibitor -7.51, TRPC4 block -7 | TRPC4 spec 2 39.5% | TRPC4 spec 36.6% | HEK293 MPD ctr 2-1 inactive | HEK293 MPD ctr-1 3.8% | TRPC6 inh conf inactive | TRPC6 act confirm inactive
CCCn1cc(CN2CCC(n3nccc3NC(=O)c3ccccc3)CC2)c(C)n1	none
Cc1cc(C(F)(F)F)n2nc(-c3cccs3)cc2n1	none
Cc1ccc(SCCC(=O)OC(C)C(=O)Nc2ccccc2)cc1 (centres undefined)	none
O=[N+]([O-])c1ccc(N2CCc3ccccc3C2)cc1	TRPC6 inhibitor -5.3 | HEK293 MPD ctr-2 inactive | HEK293 MPD ctr 2-2 inactive | TRPC4 ctr mod inactive | TRPC4 ctr inh 2 inactive | TRPC6 inh conf inactive | TRPC6 act confirm inactive
COc1cc(N/C(N)=N/c2nc(C)cc(C)n2)c(OC)cc1Cl	TRPC6 inhibitor -8.2 | TRPC4 spec 2 inactive | TRPC4 spec -11% | HEK293 MPD ctr 2-1 inactive | HEK293 MPD ctr-1 -170% | TRPC6 inh conf 90% | TRPC6 act confirm inactive
COc1ccc(CC(=O)NCc2n[nH]c(=S)n2-c2cccc(Cl)c2)cc1	none
O=C(CNCCC1=CCCCC1)Nc1ccc(N2CCCCCC2)cc1	TRPC6 inhibitor -7.2 | TRPC4 spec 2 70% | TRPC4 spec -12% | HEK293 MPD ctr 2-1 inactive | HEK293 MPD ctr-1 -152% | TRPC6 inh conf inactive | TRPC6 act confirm inactive
CN1CCCC(C(=O)C(C#N)c2ccccc2)C1 (centres undefined)	none
Nc1c2c(nc3ccccc13)N(C1CCCCC1)CC2	TRPC6 inhibitor -11.6, TRPC4 block -6 | TRPC4 spec 2 27.0% | TRPC4 spec -28.0% | HEK293 MPD ctr 2-1 -2.5% | HEK293 MPD ctr-1 -388.0% | TRPC6 inh conf 109.0% | TRPC6 act confirm inactive
CCOC(=O)N1CCN(C(=O)CN(Cc2ccc(Cl)cc2)S(=O)(=O)c2ccc(C)cc2)CC1	none
O=C(Nc1nc(=S)ss1)c1ccc(Cl)cc1Cl	TRPC6 inhibitor -7.1 | HEK293 MPD ctr-2 inactive | HEK293 MPD ctr 2-2 inactive | TRPC4 ctr mod inactive | TRPC4 ctr inh 2 inactive | TRPC6 inh conf inactive | TRPC6 act confirm inactive
OCCCCCN=c1cc(-c2ccccc2)oc2ccc(Cl)cc12	TRPC6 inhibitor -7.98 | TRPC4 spec 2 57.0% | TRPC4 spec -26.2% | HEK293 MPD ctr 2-1 31.0% | HEK293 MPD ctr-1 -431.5% | TRPC6 inh conf 73.7% | TRPC6 act confirm inactive
CC(C)Oc1ccc(C(=O)Nc2ccc(N3CCCCC3)cc2)cc1	TRPC6 inhibitor -5.9 | HEK293 MPD ctr-2 inactive | HEK293 MPD ctr 2-2 inactive | TRPC4 ctr mod inactive | TRPC4 ctr inh 2 inactive | TRPC6 inh conf inactive | TRPC6 act confirm inactive
COc1cc(-c2nc(CN3CCN(C(=O)c4ccco4)CC3)c(C)o2)ccc1F	TRPC6 inhibitor -6.3, TRPC6 act 12 | HEK293 MPD ctr-2 inactive | HEK293 MPD ctr 2-2 inactive | TRPC4 ctr mod 12% | TRPC4 ctr inh 2 inactive | TRPC6 inh conf 62% | TRPC6 act confirm 139%
Cc1ccc(CNC(=O)c2cnc3ccccc3n2)cc1	none
O=C(CCCn1c(=O)[nH]c2ccccc2c1=O)NC1CCCCCC1	none
CCOc1ccc(N(Cc2cc3ccc(C)cc3[nH]c2=O)S(=O)(=O)c2ccccc2)cc1	none
O=C(Cc1ccc(Cl)c(Cl)c1)Nc1cccc(S(=O)(=O)N2CCOCC2)c1	none
Nc1[nH]n2c(=O)cc(-c3ccccc3)nc2c1N=Nc1ccc(S(N)(=O)=O)cc1	none
CCOc1cc(/C=C2\COc3ccccc3C2=O)cc(Br)c1OCC(=O)N(C)C	none
O=C1N/C(=N\S(=O)(=O)c2ccccc2)S/C1=C\c1cc([N+](=O)[O-])ccc1O	TRPC6 act 26.7 | HEK293 MPD ctr-2 249.0% | HEK293 MPD ctr 2-2 inactive | TRPC4 ctr mod 46.0% | TRPC4 ctr inh 2 inactive | TRPC6 inh conf inactive | TRPC6 act confirm 159.5%
CC1CCN(CC(=O)Nc2ccc(N3CCCCCC3)cc2)CC1	TRPC6 inhibitor -5.4 | HEK293 MPD ctr-2 inactive | HEK293 MPD ctr 2-2 inactive | TRPC4 ctr mod -17% | TRPC4 ctr inh 2 38% | TRPC6 inh conf inactive | TRPC6 act confirm inactive

Assay outcomes as filed in PubChem BioAssay.
